The test system of data set [1] is MT4. The experiment in a line: Cytotoxicity against human MT4 cells up to 8 to 10 uM after 5 days by MTS assay. In kind it is cell-based. The following applies: mt4, 120 h. Summed up: (§1)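 MT-4 cells in RPMI with 15% FBS, 10% T-cell growth factor and 10 µg/mL gentamicin, cultured 5 days at 37 °C, 5% CO₂. Compound-induced cytotoxicity (CCIC50) measured by MTS staining at OD 492 nm, in parallel with the HIV-1 IIIB antiviral MTS readout in the same cell line.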
In general terms: Formazan colour is commonly taken as a measure of viable cells.

Data set [2] is described as follows: Inhibition of HIV recombinant integrase strand transfer assay. On the set-up: species or system Human immunodeficiency virus. The gist of the method:
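Recombinant integrase (2 µM) preassembled with biotinylated donor DNA on streptavidin SPA beads (MOPS pH 7.2, MgCl₂, DTT, 5 min, 37 °C), then washed. Compound in DMSO (6.7% final) preincubated 60 min at 37 °C. [³H] target DNA added at 7 nM final, strand transfer run 25-45 min at 37 °C, EDTA quench, SPA readout. Mean ± standard error.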

For data set [3], the system named is Human immunodeficiency virus. The experiment in a line: Antiviral activity against pseudotype HIV after 2 days in absence of human serum albumin. The following applies: Human immunodeficiency virus 1, 48 h. In kind it is functional, organism-based. Summed up:
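VSV-G-pseudotyped HIV vector carrying luciferase, harvested from transfected 293T cells. Target 293T cells (2 × 10^4 per well) mixed with vector at about 100K CPM and plated onto compounds in DMEM + 10% FCS. Incubated 2 days at 37 °C, 5% CO2. Luciferase read by Steady Glo luminescence. Values are means ± standard error (N > 1).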

The test system of data set [4] is Human immunodeficiency virus. The experiment in a line: Antiviral activity against pseudotype HIV after 2 days in presence 40 mg/mL human serum albumin. The data set is classed as functional, organism-based. The following applies: Human immunodeficiency virus 1, 48 h. Summed up:
(§2)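 Pseudotyped HIV luciferase assay in 293T cells (2 × 10^4 per well), 2 days at 37 °C in DMEM + 10% FCS, luminescence read-out. Run with and without added serum protein, 40 mg/mL HSA. Line 5 is the ratio of the IC50 with HSA to the IC50 without.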

The subject of data set [5] is Human immunodeficiency virus 1. Briefly: Antiviral activity against HIV1 3B infected in human MT4 cells assessed as inhibition of virus-induced cytopathic effect after 5 days by MTS method. The data set is classed as functional, organism-based. The following applies: Human immunodeficiency virus 1, 3B, MT4, 120 h. The gist of the method: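 HIV-1 IIIB infection of MT-4 cells (HTLV-1 transformed) for 1 h at 37 °C, 5% CO2. Cells then added to compounds prediluted in RPMI with FBS and gentamicin; final assay medium had 15% FBS and 10% T-cell growth factor. Incubated 5 days at 37 °C. Virus-induced cytopathic effect read by MTS staining, OD 492 nm. Cytotoxicity measured in parallel.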
For orientation: Protection from cytopathic effect is a common read-out in antiviral testing.

A short description of data set [6]: Cytotoxicity against human MT4 cells after 5 days by MTS assay. In kind it is cell-based. The following applies: read-out: CCIC50. The gist of the method:
as §1

The test system of data set [7] is MT4. The experiment in a line: Cytotoxicity against human MT4 cells up to =>7 uM after 5 days by MTS assay. In kind it is cell-based. The following applies: mt4, 120 h. Summed up:
as §1

Data set [8] can be described thus: Therapeutic index, ratio of CCIC50 for human MT4 cells to IC50 for HIV1 3B. The data set is classed as cell-based. The gist of the method: as §1
Data set [9] concerns Human immunodeficiency virus 1. The experiment in a line: Antiviral activity against HIV1 3B infected in human MT4 cells assessed as inhibition of virus-induced cytopathic effect albumin after 5 days by MTS method in presence of 40 mg/mL human serum albumin. The data set is classed as functional, organism-based. The following applies: Human immunodeficiency virus 1, 3B, MT4, 120 h. The gist of the method: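 HIV-1 IIIB infection of MT-4 cells for 1 h at 37 °C, then cells added to prediluted compounds in RPMI with 15% FBS, 10% T-cell growth factor, 10 µg/mL gentamicin, plus 40 mg/mL HSA. 5 days at 37 °C, 5% CO₂. Cytopathic effect read by MTS staining at OD 492 nm. Mean ± standard error where N > 1.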

Data set [10] relates to Human immunodeficiency virus 1. Briefly: Ratio of IC50 for HIV1 3B in presence of human serum albumin to IC50 for HIV1 3B in absence of human serum albumin. The data set is classed as functional. Summed up:
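MT-4/HIV-1 IIIB MTS cytopathic-effect assay, 5 days at 37 °C, run in standard medium and again with 40 mg/mL HSA added. The ratio compares the IC50 with HSA to the IC50 without.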

Data set [11] in a line: Clearance in CD rat at 1 mg/kg, iv. The data set is classed as ADME, organism-based. On the set-up: dose 1 mg/kg, route intravenous. The following applies: in vivo. Summed up:
(§3)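 Male CD rats, n = 2, given 1 mg/kg iv (1 mL/kg, fasted) in 10% DMSO/15% Solutol/75% 0.05 M […]. Blood drawn via implanted venous cannula at timed intervals over 24 h, EDTA plasma analysed by LC/MS/MS.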

The subject of another data set is Rattus norvegicus. Briefly: Hepatic blood flow in CD rat at 1 mg/kg, iv. The data set is classed as ADME, organism-based, Liver. On the set-up: dose 1 mg/kg, route intravenous. The following applies: in vivo.
A short description of data set [12]: Volume of distribution at steady state in CD rat at 1 mg/kg, iv. The data set is classed as ADME, organism-based. The following applies: in vivo, read-out: Vdss. On the set-up: dose 1 mg/kg, route intravenous. Summed up:
as §3

Data set [13] is described as follows: Oral bioavailability in fasted CD rat at 5 mg/kg. The following applies: in vivo. In kind it is ADME, organism-based. The gist of the method:
(§4)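 Male CD rats, n = 2 per arm, dosed 5 mg/kg po (5 mL/kg) in 10% DMSO/15% Solutol/75% 0.05 M […]. Fasted arm had food removed the evening before and returned 4 h post-dose; other arm nonfasted. Cannula blood sampled over 24 h, EDTA plasma by LC/MS/MS. Bioavailability referenced to the 1 mg/kg iv arm.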

The nature of data set [14]: Oral bioavailability in non fasted CD rat at 5 mg/kg. The following applies: in vivo. The data set is classed as ADME, organism-based. The gist of the method: as §4
In data set [15] the test system is Human immunodeficiency virus. The experiment in a line: Ratio of IC50 for pseudotype HIV in presence of human serum albumin to IC50 for pseudotype HIV in absence of human serum albumin. The data set is classed as functional. The gist of the method:
as §2

On to `COCCNC(=O)c1c(O)c2ncc(Cc3ccccc3)cc2[nH]c1=O`, for which the Activity entry in the data set on MT4 [1] is recorded as “Non-toxic”. For the same compound, the IC50 (commonly the midpoint of a concentration-inhibition curve) in data set [2] came to 7 nM; in data set [3] it was 14 nM; in data set [4] it was 59 nM; in data set [5] it was 91 nM. Moreover, in data set [6], the CC50 at 120 h was more than 10000 nM.

In the case of `CCOC(=O)c1c(O)c2ncc(Cc3ccc(F)cc3)cc2n(CC2CC2)c1=O`, the figures for the IC50 in [2] and in data set [3] were 15 nM and 358 nM, respectively.

With `CC(C)CNC(=O)c1c(O)c2ncc(Cc3ccc(F)cc3)cc2[nH]c1=O`, the Activity entry in the data set on MT4 [7] is “Non-toxic”. Further, the selectivity ratio in data set [8] was more than 100. Also, the IC50 came to 6 nM in data set [2], 4 nM in data set [3], 2500 nM in [4] and 68 nM in [5]. Also, in [6], the CC50 at 120 h is 7000 nM.

For `CCNC(=O)c1c(O)c2ncc(Cc3ccc(F)cc3)cc2n(C)c1=O`, the Activity result with MT4 [7] is on record as “Non-toxic”. Also, the IC50 in data set [2] came out at 4 nM; in data set [3], 1.6 nM; in [4], 661 nM; in data set [5], 3.5 nM; in data set [9] it was 4000 nM. Besides, the CC50 at 120 h in [6] is more than 50000 nM.

With `COCCNC(=O)c1c(O)c2ncc(Cc3ccc(F)cc3)cc2n(C)c1=O`, the IC50 in [2] is 4 nM; in data set [3] it was 2 nM; in data set [4] it was 50 nM; in data set [5] it was 5 nM; in data set [9] it was 48 nM. Also, in data set [6], the CC50 at 120 h was more than 20000 nM. Also, in [10], the “Ratio IC50” value was less than 10. Moreover, the clearance (as a rule, a measure of how efficiently the substance is removed, as volume per time) in data set [11] was 11.8 mL/min/kg. Besides, the QH in the data set with Rattus norvegicus is on record as 20%. Moreover, the Vd in [12] amounted to 0.6 L/kg. Besides, the bioavailability (commonly dose-corrected exposure relative to a reference, in per cent) in data set [13] was 25%; in data set [14], 20%.

Consider `CCOC(=O)c1c(O)c2ncc(Cc3ccccc3)cc2[nH]c1=O`, for which the IC50 was 3 nM in data set [2], 3700 nM in data set [3] and more than 39500 nM in data set [5]. Moreover, in data set [6], the CC50 at 120 h was 103000 nM.

As for `CCOC(=O)c1c(O)c2ncc(Cc3ccc(F)cc3)cc2[nH]c1=O`, the IC50 in data set [2] was 13 nM; in [3] it was 1200 nM; in data set [5], 1200 nM.

`NC(=O)c1c(O)c2ncc(Cc3ccc(F)cc3)cc2[nH]c1=O`: in data set [15], the “Ratio IC50” value is given as 10. The IC50 in data set [2] came out at 45 nM; in [3] it was 66 nM; in data set [4], 656 nM.

Turning to `COCCNC(=O)c1c(O)c2ncc(Cc3ccc(F)cc3)cc2[nH]c1=O`, the Activity result with MT4 [1] is “Non-toxic”. Moreover, the IC50 in [2] is 5 nM; in [3], 4.2 nM; in data set [4] it was 36 nM; in data set [5] it was 36 nM. Also, the CC50 at 120 h in [6] is more than 8000 nM.

Consider `COC(=O)c1c(O)c2ncccc2[nH]c1=O`, for which the figures for the half-maximal inhibitory concentration (IC50) in [2], in [3] and in data set [5] were more than 500000 nM, more than 14000 nM and more than 125000 nM, respectively. Also, the CC50 at 120 h in [6] was more than 125000 nM.

Consider `CNC(=O)c1c(O)c2ncc(Cc3ccc(F)cc3)cc2[nH]c1=O`, for which the Activity result in the data set on MT4 [7] was “Non-toxic”. For the same compound, the selectivity ratio in [8] was more than 100. Also, the IC50 in [2] was determined as 6 nM; in data set [3] it was 3.4 nM; in [4], 119 nM; in data set [5], 30 nM. Also, the CC50 at 120 h in [6] was more than 8000 nM.

Take `CCOC(=O)c1c(O)c2ncc(Cc3ccc(F)cc3)cc2n(C)c1=O`: the half-inhibitory concentration (IC50) in [2] is 6 nM; in data set [3], 77 nM; in data set [4], 12000 nM; in [5] it was 1300 nM. The CC50 at 120 h in data set [6] stood at 6000 nM.

With `CNC(=O)c1c(O)c2ncc(Cc3ccc(F)cc3)cc2n(C)c1=O`, in the data set on MT4 [7], the Activity result was “Non-toxic”. Also, the IC50 in [2] amounted to 4.1 nM; in data set [3], 1.4 nM; in data set [4], 57 nM; in [5] it was 11 nM. Also, the CC50 at 120 h in data set [6] worked out at 20000 nM.

In the case of `COC(=O)c1c(O)c2ncc(Cc3ccccc3)cc2[nH]c1=O`, the IC50 in [2] is 8 nM; in [3], 14000 nM; in data set [5] it was more than 125000 nM. In data set [6], the CC50 at 120 h was more than 125000 nM.

For the compound `CCOC(=O)c1c(O)c2ncc(Cc3ccc(F)cc3)cc2n(CC(C)C)c1=O`, the IC50 in data set [2] was found to be 22 nM; in data set [3], 155 nM.

Consider `O=C(NC1CC1)c1c(O)c2ncc(Cc3ccc(F)cc3)cc2[nH]c1=O`, for which the Activity entry in the data set on MT4 [7] is given as “Non-toxic”. In data set [8], the selectivity ratio is more than 100. Moreover, the IC50 in data set [2] was 10 nM; in data set [3] it was 8 nM; in [4], more than 14000 nM; in data set [5], 78 nM. Further, in data set [6], the CC50 at 120 h was more than 8000 nM.

Values taken from ChEMBL document CHEMBL1138484, “Synthesis and antiviral activity of 7-benzyl-4-hydroxy-1,5-naphthyridin-2(1H)-one HIV integrase inhibitors” (J Med Chem, 2009).
